In ChEMBL document CHEMBL1811814, “Synthesis and evaluation of indole, pyrazole, chromone and pyrimidine based conjugates for tumor growth inhibitory activities--development of highly efficacious cytotoxic agents” (Eur J Med Chem, 2010):

Tests used:
Assay type in all cases: functional
Set-up in all cases: scale not given: the % may be the effect or the level left
[1] = test system: TK-10; experiment: Growth inhibition of human TK10 cells assessed tumor cell growth at 10^-5 M
How it was run: (§1)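 Single-dose screen at 10^-5 M across the 60 human tumor cell line panel, run to NCI standards. The value is the percent growth of each cell line in the presence of compound. Compounds active at this dose moved on to five-concentration testing (10^-4 to 10^-8 M).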

[2] = test system: SN12C; experiment: Growth inhibition of human SN12C cells assessed tumor cell growth at 10^-5 M
How it was run: (§2)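 NCI 60-human-tumor-cell-line panel screen. Each compound was tested at a single concentration of 10^-5 M, and percent growth of tumor cells was recorded for each cell line. Growth inhibition was expressed from these percent-growth values.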

[3] = test system: CCRF-CEM; experiment: Growth inhibition of human CCRF-CEM cells assessed tumor cell growth at 10^-5 M; how it was run: as §2
[4] = test system: HOP-92; experiment: Growth inhibition of human HOP92 cells assessed tumor cell growth at 10^-5 M; how it was run: as §2
[5] = test system: OVCAR-5; experiment: Growth inhibition of human OVCAR5 cells assessed tumor cell growth at 10^-5 M; how it was run: as §2
[6] = test system: MOLT-4; experiment: Growth inhibition of human MOLT4 cells assessed tumor cell growth at 10^-5 M; how it was run: as §2
[7] = test system: OVCAR-4; experiment: Growth inhibition of human OVCAR4 cells assessed tumor cell growth at 10^-5 M; how it was run: as §2
[8] = test system: SK-OV-3; experiment: Growth inhibition of human SKOV3 cells assessed tumor cell growth at 10^-5 M; how it was run: as §2
[9] = test system: SK-MEL-5; experiment: Growth inhibition of human SK-MEL-5 cells assessed tumor cell growth at 10^-5 M; how it was run: as §2
[10] = test system: MDA-MB-231; experiment: Growth inhibition of human MDA-MB-231 cells assessed tumor cell growth at 10^-5 M; how it was run: as §2
[11] = test system: RXF 393; experiment: Growth inhibition of human RXF393 cells assessed tumor cell growth at 10^-5 M; how it was run: as §2
[12] = test system: NCI-H460; experiment: Growth inhibition of human NCI-H460 cells assessed tumor cell growth at 10^-5 M; how it was run: as §2
[13] = test system: SK-MEL-2; experiment: Growth inhibition of human SK-MEL-2 cells assessed tumor cell growth at 10^-5 M; how it was run: as §2
[14] = test system: A549; experiment: Growth inhibition of human A549 cells assessed tumor cell growth at 10^-5 M; how it was run: as §2
[15] = test system: U-251; experiment: Growth inhibition of human U251 cells assessed tumor cell growth at 10^-5 M; how it was run: as §1
[16] = test system: OVCAR-8; experiment: Growth inhibition of human OVCAR8 cells assessed tumor cell growth at 10^-5 M; how it was run: as §2
[17] = test system: HCT-116; experiment: Growth inhibition of human HCT116 cells assessed tumor cell growth at 10^-5 M; how it was run: as §2
[18] = test system: HCC 2998; experiment: Growth inhibition of human HCC2998 cells assessed tumor cell growth at 10^-5 M; how it was run: as §2
[19] = test system: UACC-257; experiment: Growth inhibition of human UACC257 cells assessed tumor cell growth at 10^-5 M; how it was run: as §1
[20] = test system: SK-MEL-28; experiment: Growth inhibition of human SK-MEL-28 cells assessed tumor cell growth at 10^-5 M; how it was run: as §2
[21] = test system: HT-29; experiment: Growth inhibition of human HT-29 cells assessed tumor cell growth at 10^-5 M; how it was run: as §2
[22] = test system: KM12; experiment: Growth inhibition of human KM12 cells assessed tumor cell growth at 10^-5 M; how it was run: as §2
[23] = test system: SNB-75; experiment: Growth inhibition of human SNB75 cells assessed tumor cell growth at 10^-5 M; how it was run: as §1
[24] = test system: NCI-H226; experiment: Growth inhibition of human NCI-H226 cells assessed tumor cell growth at 10^-5 M; how it was run: as §2
[25] = test system: UO-31; experiment: Growth inhibition of human UO31 cells assessed tumor cell growth at 10^-5 M; how it was run: as §1
[26] = test system: MDA-MB-468; experiment: Growth inhibition of human MDA-MB-468 cells assessed tumor cell growth at 10^-5 M; how it was run: as §2
[27] = test system: LOX IMVI; experiment: Growth inhibition of human LOXIMVI cells assessed tumor cell growth at 10^-5 M; how it was run: as §2
[28] = test system: MDA-MB-435; experiment: Growth inhibition of human MDA-MB-435 cells assessed tumor cell growth at 10^-5 M; how it was run: as §2
[29] = test system: SF-295; experiment: Growth inhibition of human SF295 cells assessed tumor cell growth at 10^-5 M; how it was run: as §2
[30] = test system: MCF7; experiment: Growth inhibition of human MCF7 cells assessed tumor cell growth at 10^-5 M; how it was run: as §2
[31] = test system: HOP-62; experiment: Growth inhibition of human HOP62 cells assessed tumor cell growth at 10^-5 M; how it was run: as §2
[32] = test system: NCI/ADR-RES; experiment: Growth inhibition of human NCI/ADR-RES cells assessed tumor cell growth at 10^-5 M; how it was run: as §2
[33] = test system: BT-549; experiment: Growth inhibition of human BT549 cells assessed tumor cell growth at 10^-5 M; how it was run: as §2
[34] = test system: UACC-62; experiment: Growth inhibition of human UACC62 cells assessed tumor cell growth at 10^-5 M; how it was run: as §1
[35] = test system: NCI-H322M; experiment: Growth inhibition of human NCI-H322M cells assessed tumor cell growth at 10^-5 M; how it was run: as §2
[36] = test system: NCI-H522; experiment: Growth inhibition of human NCI-H522 cells assessed tumor cell growth at 10^-5 M; how it was run: as §2
[37] = test system: CAKI-1; experiment: Growth inhibition of human Caki1 cells assessed tumor cell growth at 10^-5 M; how it was run: as §2
[38] = test system: SF-539; experiment: Growth inhibition of human SF539 cells assessed tumor cell growth at 10^-5 M; how it was run: as §2
[39] = test system: K562; experiment: Growth inhibition of human K562 cells assessed tumor cell growth at 10^-5 M; how it was run: as §2
[40] = Growth inhibition of human Hs 578T cells assessed tumor cell growth at 10^-5 M; how it was run: as §2
[41] = test system: NCI-H23; experiment: Growth inhibition of human NCI-H23 cells assessed tumor cell growth at 10^-5 M; how it was run: as §2
[42] = test system: Malme-3M; experiment: Growth inhibition of human MALME-3M cells assessed tumor cell growth at 10^-5 M; how it was run: as §2
[43] = test system: A498; experiment: Growth inhibition of human A498 cells assessed tumor cell growth at 10^-5 M; how it was run: as §2
[44] = test system: HL-60(TB); experiment: Growth inhibition of human HL-60(TB) cells assessed tumor cell growth at 10^-5 M
How it was run: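 HL-60(TB), part of the 60-line panel, tested at a single concentration of 10^-5 M. The read-out is percent tumor cell growth relative to untreated growth.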

[45] = test system: DU-145; experiment: Growth inhibition of human DU145 cells assessed tumor cell growth at 10^-5 M; how it was run: as §2
[46] = test system: SNB-19; experiment: Growth inhibition of human SNB19 cells assessed tumor cell growth at 10^-5 M; how it was run: as §1
[47] = test system: T47D; experiment: Growth inhibition of human T47D cells assessed tumor cell growth at 10^-5 M; how it was run: as §1
[48] = test system: IGROV-1; experiment: Growth inhibition of human IGROV1 cells assessed tumor cell growth at 10^-5 M; how it was run: as §2
[49] = test system: PC-3; experiment: Growth inhibition of human PC3 cells assessed tumor cell growth at 10^-5 M; how it was run: as §2
[50] = test system: SW-620; experiment: Growth inhibition of human SW620 cells assessed tumor cell growth at 10^-5 M; how it was run: as §1
[51] = test system: EKVX; experiment: Growth inhibition of human EKVX cells assessed tumor cell growth at 10^-5 M; how it was run: as §2
[52] = test system: M14; experiment: Growth inhibition of human M14 cells assessed tumor cell growth at 10^-5 M; how it was run: as §2
[53] = test system: SF-268; experiment: Growth inhibition of human SF268 cells assessed tumor cell growth at 10^-5 M; how it was run: as §2
[54] = test system: 786-0; experiment: Growth inhibition of human 786-0 cells assessed tumor cell growth at 10^-5 M; how it was run: as §2
[55] = test system: ACHN; experiment: Growth inhibition of human ACHN cells assessed tumor cell growth at 10^-5 M; how it was run: as §2
[56] = test system: COLO 205; experiment: Growth inhibition of human COLO205 cells assessed tumor cell growth at 10^-5 M; how it was run: as §2
[57] = test system: HCT-15; experiment: Growth inhibition of human HCT15 cells assessed tumor cell growth at 10^-5 M; how it was run: as §2
[58] = test system: OVCAR-3; experiment: Growth inhibition of human OVCAR3 cells assessed tumor cell growth at 10^-5 M; how it was run: as §2

Structure (SMILES): C=CCn1cc(/C=C2\C(=O)N(c3cccc(Cl)c3)N=C2C)c2ccccc21
- Activity [1]: 110.49%
- Activity [2]: 101.52%
- Activity [3]: 94.38%
- Activity [4]: 72.84%
- Activity [5]: 86.3%
- Activity [6]: 75.53%
- Activity [7]: 82.6%
- Activity [8]: 94.6%
- Activity [9]: 85.6%
- Activity [10]: 84.32%
- Activity [11]: 90.86%
- Activity [12]: 91.1%
- Activity [13]: 100.76%
- Activity [14]: 104.05%
- Activity [15]: 98.8%
- Activity [16]: 88.73%
- Activity [17]: 89.43%
- Activity [18]: 103.61%
- Activity [19]: 88.64%
- Activity [20]: 97.08%
- Activity [21]: 105.44%
- Activity [22]: 90.06%
- Activity [23]: 71.75%
- Activity [24]: 70.94%
- Activity [25]: 74.52%
- Activity [26]: 84.91%
- Activity [27]: 90.56%
- Activity [28]: 84.21%
- Activity [29]: 89.63%
- Activity [30]: 79.85%
- Activity [31]: 102.06%
- Activity [32]: 91.67%
- Activity [33]: 89.1%
- Activity [34]: 69.6%
- Activity [35]: 79.41%
- Activity [36]: 104.32%
- Activity [37]: 73.37%
- Activity [38]: 97.52%
- Activity [39]: 77.68%
- Activity [40]: 97.36%
- Activity [41]: 75.8%
- Activity [42]: 106.35%
- Activity [43]: 69.09%
- Activity [44]: 99.5%
- Activity [45]: 101.89%
- Activity [46]: 109.63%
- Activity [47]: 69.36%
- Activity [48]: 98.62%
- Activity [49]: 101.22%
- Activity [50]: 97.77%
- Activity [51]: 54.36%
- Activity [52]: 96.28%
- Activity [53]: 101.01%
- Activity [54]: 115.97%
- Activity [55]: 94.59%
- Activity [56]: 113.25%
- Activity [57]: 96.63%
- Activity [58]: 116.71%
